Among the data in ChEMBL document CHEMBL1142157, “Optimal antimicrobial catheter lock solution, using different combinations of minocycline, EDTA, and 25-percent ethanol, rapidly eradicates organisms embedded in biofilm” (2007) are CFU/ml values, retold here.

What all share (type): functional
Assay [1] relates to Candida parapsilosis. The assay can be described thus: Antimicrobial activity against Candida parapsilosis embedded in MRD biofilm at 3 mg/ml after 15 mins in drug assessed as 24 hr regrowth. In short, it runs like this: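 MRD C. parapsilosis-colonized segments were soaked 15 min at 37°C in drug in broth. A second set was reincubated 24 h at 37°C in Mueller-Hinton broth, scrape-sonicated and plated on sheep blood agar overnight. Regrowth is given as mean CFU/ml ± SD, capped at 500.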

Assay [2] relates to Candida parapsilosis. Briefly: Antimicrobial activity against Candida parapsilosis embedded in MRD biofilm at 3 mg/ml after 15 mins. In short, it runs like this:
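MRD catheter segments colonized by infusing C. parapsilosis-infected 5% dextrose (2 × 10^2 CFU/ml) at 60 ml/h for 8 h at 37°C, then incubated 10 h more and flushed with saline 2 h. Segments soaked 15 min at 37°C in drug in Mueller-Hinton broth (MHB alone as control). Then scrape-sonicated 5 min in Trypticase soy broth and plated on blood agar overnight. Mean CFU/ml ± SD reported, capped at 500.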

The subject of assay [3] is Staphylococcus aureus. Briefly: Antimicrobial activity against methicillin-resistant Staphylococcus aureus in silicone disk biofilm at 3 mg/ml after 60 mins. The procedure, abridged:
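Silicone disks preconditioned in human plasma for 24 h at 37°C with shaking, then shaken 24 h at 37°C with MRSA at 5.5 × 10^5 cells/ml in MHB. Disks washed 30 min in 0.9% saline, exposed to drug for 1 h at 37°C, sonicated 5 min in saline, vortexed and plated on blood agar overnight. 5–10 replicates. Mean CFU/ml, capped at 5,000.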

The test system of assay [4] is Candida parapsilosis. Briefly: Antimicrobial activity against Candida parapsilosis in silicone disk biofilm at 3 mg/ml after 60 mins in drug assessed as 24 hr regrowth. The procedure, abridged: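 C. parapsilosis biofilm on plasma-coated silicone disks was exposed 1 h at 37°C to drug, then saline-washed and incubated overnight at 37°C in Trypticase soy broth. Disks were then sonicated 5 min in that broth and plated on sheep blood agar. 5–10 replicates; regrowth is given as mean CFU/ml ± SD, capped at 5,000.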

Assay [5] relates to Staphylococcus aureus. The assay can be described thus: Antimicrobial activity against methicillin-resistant Staphylococcus aureus embedded in MRD biofilm model at 3 mg/ml after 15 mins. The procedure, abridged: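 MRSA clinical isolates from catheter-related bacteremia. Infusate of 2 × 10^5 CFU/ml in 5% dextrose water pumped through a modified Robbins device at 60 ml/h for 8 h at 37°C, then 10 h further incubation and a 2 h saline flush. Catheter segments soaked in drug in Mueller-Hinton broth for 15 min at 37°C, scrape-sonicated in TSB, plated on blood agar overnight. Mean CFU/ml, capped at 500.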

Assay [6] concerns Staphylococcus aureus. The assay can be described thus: Antimicrobial activity against methicillin-resistant Staphylococcus aureus in silicone disk biofilm at 3 mg/ml after 60 mins in drug assessed as 24 hr regrowth. The procedure, abridged: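 MRSA biofilm on plasma-coated silicone disks (inoculum 5.5 × 10^5 cells/ml in MHB, 24 h, 37°C, shaking), saline-washed, then exposed to drug for 1 h at 37°C. Disks washed in saline, incubated overnight at 37°C in Trypticase soy broth, sonicated 5 min in that broth and plated on blood agar. 5–10 replicates. Mean CFU/ml, capped at 5,000.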

Assay [7] relates to Candida parapsilosis. The assay can be described thus: Antimicrobial activity against Candida parapsilosis in silicone disk biofilm at 3 mg/ml after 60 mins. In short, it runs like this: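 Silicone disks were preconditioned in human plasma for 24 h at 37°C with shaking. They were then colonized 24 h with C. parapsilosis at 5.5 × 10^5 cells/ml in MHB and washed 30 min in saline. Disks were exposed 1 h at 37°C to drug or MHB, sonicated 5 min in saline, vortexed and plated on blood agar. 5–10 replicates; mean CFU/ml ± SD, capped at 5,000.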

Assay [8] has as its system Staphylococcus aureus. Briefly: Antimicrobial activity against methicillin-resistant Staphylococcus aureus embedded in MRD biofilm model at 3 mg/ml after 15 mins in drug assessed as 24 hr regrowth. The procedure, abridged:
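MRSA biofilm grown on catheter segments in a modified Robbins device: 5% dextrose infusate at 2 × 10^5 CFU/ml, 60 ml/h for 8 h at 37°C, then 10 h incubation and a saline flush. Segments exposed to drug in broth for 15 min at 37°C, then reincubated 24 h at 37°C in Mueller-Hinton broth, scrape-sonicated and plated on blood agar. Mean CFU/ml, capped at 500.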

SMILES strings stand for the structures.

For `CN(C)c1ccc(O)c2c1C[C@H]1C[C@H]3[C@H](N(C)C)C(O)=C(C(N)=O)C(=O)[C@@]3(O)C(O)=C1C2=O` [MINOCYCLINE], the CFU/ml in assay [1] is given as 500; in assay [2], 138; in assay [3] it was 5000; in assay [4], 5000; in assay [5], 324; in assay [6], 5000. Further, the CFU/ml in assay [7] is on record as 5000; in assay [8], 308.
